Data set [1] deals with Cryptococcus neoformans. Nature of the data set: Antifungal activity against Cryptococcus neoformans JLC 50123 by broth microdilution method. The format is functional. The method, boiled down:
(§1)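 MICs were determined by broth microdilution following NCCLS guidelines (M38-P for filamentous fungi). The panel covered four yeast species and two Aspergillus species, with two strains per species. Itraconazole served as positive control.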
In general terms: Dilution methods test growth across graded concentrations, often in twofold steps.

Data set [2] has as its system Aspergillus flavus. As to the kind of experiment: Antifungal activity against Aspergillus flavus JLC 30784 by broth microdilution method. The format is functional. The method, boiled down:
as §1

For data set [3], the system named is Aspergillus fumigatus. As to the kind of experiment: Antifungal activity against Aspergillus fumigatus JLC 30506 by broth microdilution method. The format is functional. In outline: as §1
Data set [4] has as its system Candida albicans. Nature of the data set: Antifungal activity against Candida albicans JLC 30364 by broth microdilution method. The format is functional. In outline: as §1
Data set [5] has as its system Candida parapsilosis. As to the kind of experiment: Antifungal activity against Candida parapsilosis JLC 30365 by broth microdilution method. The conditions noted are these: Lodderomyces parapsilosis. The format is functional. In outline: as §1
The test system of data set [6] is Pichia kudriavzevii. As to the kind of experiment: Antifungal activity against Candida krusei JLC 30366 by broth microdilution method. The format is functional. The method, boiled down:
as §1

The test system of data set [7] is Cryptococcus neoformans. As to the kind of experiment: Antifungal activity against Cryptococcus neoformans JLC 50122 by broth microdilution method. Format: functional. The method, boiled down: as §1
The test system of data set [8] is Candida albicans. Nature of the data set: Antifungal activity against Candida albicans JLC 31374 by broth microdilution method. Format: functional. The method, boiled down: as §1
The subject of data set [9] is Candida parapsilosis. Nature of the data set: Antifungal activity against Candida parapsilosis JLC 30275 by broth microdilution method. Format: functional. The note with it: Lodderomyces parapsilosis. The method, boiled down:
as §1

Data set [10] relates to Pichia kudriavzevii. As to the kind of experiment: Antifungal activity against Candida krusei JLC 30386 by broth microdilution method. The format is functional. In outline: as §1
For data set [11], the system named is Aspergillus fumigatus. As to the kind of experiment: Antifungal activity against Aspergillus fumigatus JLC 30883 by broth microdilution method. Format: functional. In outline:
as §1

Data set [12] relates to Aspergillus flavus. Nature of the data set: Antifungal activity against Aspergillus flavus JLC 40437 by broth microdilution method. Format: functional. The method, boiled down: as §1
Data set [13] in a line: Clearance in rat at 2.5 mg/kg, iv administered as single dose. Format: ADME, organism-based. On the set-up: dose 2.5 mg/kg, route intravenous. The conditions noted are these: in vivo. The method, boiled down:
(§2)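 Rats received a single iv dose. Drug levels were measured in plasma. Parameters came from the plasma concentration–time data: AUC over 0–t in ng h/mL, clearance (CL) in L/h/kg, and half-life in h.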

Data set [14] is described as follows: Acute toxicity in po dosed ICR mouse assessed as mortality after 10 days. The note with it: in vivo. Format: organism-based. In outline: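 Single oral dose on day 0 at 100, 144, 207, 299, 430 or 619 mg/kg. Animals were watched continuously for 10 days, recording deaths and signs of toxicity. LD50 was calculated by a modified Kaber method.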
Data set [15] in a line: Oral bioavailability in rat at 10 mg/kg, administered as single dose. The format is ADME, organism-based. The note with it: in vivo. In outline: (§3)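 Rats received a single dose of compound, either oral (10 mg/kg) or intravenous (10, 5 or 2.5 mg/kg). Plasma levels were followed, and the reported parameters were Cmax, Tmax, AUC0–t, half-life, clearance and bioavailability (F).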

Data set [16] in a line: Half life in rat at 10 mg/kg, po administered as single dose. The format is ADME, organism-based. On the set-up: dose 10 mg/kg, route oral. The note with it: in vivo. The method, boiled down: as §3
Data set [17] is described as follows: Half life in rat at 2.5 mg/kg, iv administered as single dose. More on the design: dose 2.5 mg/kg, route intravenous. The format is ADME, organism-based. The note with it: in vivo. In outline:
as §2

Data set [18] can be described thus: Solubility of the compound in water at pH 1.2. Format: physicochemical.
Data set [19] in a line: Cmax in rat at 10 mg/kg, po administered as single dose. Format: ADME, organism-based. More on the design: dose 10 mg/kg, route oral. The conditions noted are these: in vivo. The method, boiled down:
as §3

Data set [20] can be described thus: AUC (0 to t) in rat at 2.5 mg/kg, iv administered as single dose. Format: ADME, organism-based. On the set-up: dose 2.5 mg/kg, route intravenous. The note with it: plasma. The method, boiled down:
as §2

The test system of another data set is Salmonella typhimurium. As to the kind of experiment: Mutagenic activity in Salmonella Typhimurium assessed as number of revertants colonies after 48 hrs by Ames test. The conditions noted are these: salmonella enterica subsp. enterica serovar typhimurium. Format: toxicity, organism-based. In outline: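 Plate incorporation protocol without S9 mix. About 10^9 bacterial cells in culture medium were mixed with test compound in DMSO and poured onto hardened agar, in triplicate plates. Plates were incubated at 37 °C for 48 h, then revertant colonies were counted and reported as mean ± standard deviation.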

Data set [21] can be described thus: AUC (0 to t) in rat at 10 mg/kg, po administered as single dose. The format is ADME, organism-based. On the set-up: dose 10 mg/kg, route oral. The conditions noted are these: plasma. In outline: as §3
A short description of data set [22]: Tmax in rat at 10 mg/kg, po administered as single dose. The format is ADME, organism-based. On the set-up: dose 10 mg/kg, route oral. The note with it: in vivo. The method, boiled down: as §3
Data set [23] can be described thus: Clearance in rat at 10 mg/kg, iv administered as single dose. Format: ADME, organism-based. More on the design: dose 10 mg/kg, route intravenous. The conditions noted are these: in vivo. In outline: as §3
A short description of data set [24]: Half life in rat at 10 mg/kg, iv administered as single dose. Format: ADME, organism-based. More on the design: dose 10 mg/kg, route intravenous. The conditions noted are these: in vivo. In outline: as §3
Data set [25] in a line: AUC (0 to t) in rat at 10 mg/kg, iv administered as single dose. More on the design: dose 10 mg/kg, route intravenous. The conditions noted are these: plasma. The format is ADME, organism-based. In outline: as §3

Values after ≈ are worked out from the molar mass of the structure shown.

For the molecule `CC(CO)Cn1ncn(-c2ccc(N3CCN(c4ccc(OC[C@H]5CO[C@](Cn6cncn6)(c6ccc(F)cc6F)O5)cc4)CC3)cn2)c1=O` (stereo partly specified), the MIC (usually the lowest concentration found to suppress growth) in the data set on Cryptococcus neoformans [1] was 0.03 µg/mL (≈ 0.0435 µM); in the data set with Aspergillus flavus [2] it was 0.125 µg/mL (≈ 0.181 µM); in the data set with Aspergillus fumigatus [3], 0.5 µg/mL (≈ 0.725 µM); against Candida albicans [4], less than 0.0156 µg/mL; in the data set with Candida parapsilosis [5] it was less than 0.0156 µg/mL; in the data set on Pichia kudriavzevii [6], less than 0.0156 µg/mL. Moreover, the MIC with Cryptococcus neoformans [7] was 0.03 µg/mL (≈ 0.0435 µM); with Candida albicans [8], less than 0.0156 µg/mL; in the data set with Candida parapsilosis [9], less than 0.0156 µg/mL; against Pichia kudriavzevii [10], less than 0.0156 µg/mL; in the data set with Aspergillus fumigatus [11] it was 0.5 µg/mL (≈ 0.725 µM); against Aspergillus flavus [12], 0.125 µg/mL (≈ 0.181 µM).

As for `CC(C)(CO)Cn1ncn(-c2ccc(N3CCN(c4ccc(OC[C@H]5CO[C@](Cn6cncn6)(c6ccc(F)cc6F)O5)cc4)CC3)cn2)c1=O`, the clearance (in general, a measure of how efficiently the substance is removed, as volume per time) in data set [13] was 36.7 mL/min/kg. In addition, the MIC against Cryptococcus neoformans [1] is less than 0.0156 µg/mL; in the data set with Aspergillus flavus [2], less than 0.0156 µg/mL; in the data set with Aspergillus fumigatus [3] it was 0.03 µg/mL (≈ 0.0426 µM); with Candida albicans [4], 0.0156 µg/mL (≈ 0.0222 µM); against Candida parapsilosis [5] it was less than 0.0156 µg/mL; against Pichia kudriavzevii [6], less than 0.0156 µg/mL. In addition, the MIC against Cryptococcus neoformans [7] is less than 0.0156 µg/mL; against Candida albicans [8], 0.0156 µg/mL (≈ 0.0222 µM); against Candida parapsilosis [9] it was less than 0.0156 µg/mL; with Pichia kudriavzevii [10], less than 0.0156 µg/mL; against Aspergillus fumigatus [11], 0.03 µg/mL (≈ 0.0426 µM); against Aspergillus flavus [12], less than 0.0156 µg/mL. Moreover, in data set [14], the LD50 (usually the dose expected to kill half of the subjects tested) at 240 h was 278 mg/kg. For the same molecule, in data set [15], the bioavailability (as a rule, the share of a dose that reaches the circulation, judged against a reference dose that is usually intravenous) turned out to be 42.2%. In addition, the results for the half-life in data set [16] and in data set [17] were 205 min and 138 min, respectively. Also, the solubility (in general, how much of the substance goes into solution per volume) in data set [18] (water, read-out: solubility) is 190 µg/mL (≈ 270 µM). In addition, in data set [19], the Cmax – broadly, the maximum level reached in the sampled fluid or tissue – turned out to be 297 ng/mL. Moreover, the results for the AUC(0-t) in data set [20] and in data set [21] were 1120 ng·h/mL and 1900 ng·h/mL, respectively. Moreover, the Activity entry in the data set with Salmonella typhimurium is reported as “Non-toxic”. Further, in data set [22], the Tmax – broadly, the time from dosing to the highest level – came to 3 h.

`CCC(C)n1ncn(-c2ccc(N3CCN(c4ccc(OCC5COC(Cn6cncn6)(c6ccc(Cl)cc6Cl)O5)cc4)CC3)cc2)c1=O` (stereo unspecified) [ITRACONAZOLE]: the minimum inhibitory concentration (MIC) in the data set with Cryptococcus neoformans [1] amounted to 1 µg/mL (≈ 1.42 µM); in the data set on Aspergillus flavus [2], 0.125 µg/mL (≈ 0.177 µM); in the data set with Aspergillus fumigatus [3] it was 0.25 µg/mL (≈ 0.354 µM); with Candida albicans [4], 0.125 µg/mL (≈ 0.177 µM); in the data set on Candida parapsilosis [5], 0.25 µg/mL (≈ 0.354 µM); in the data set with Pichia kudriavzevii [6] it was 0.0625 µg/mL (≈ 0.0886 µM). Besides, the minimal inhibitory concentration (MIC) in the data set on Cryptococcus neoformans [7] amounted to 1 µg/mL (≈ 1.42 µM); against Candida albicans [8], 0.125 µg/mL (≈ 0.177 µM); against Candida parapsilosis [9] it was 0.25 µg/mL (≈ 0.354 µM); against Pichia kudriavzevii [10], 0.0625 µg/mL (≈ 0.0886 µM); against Aspergillus fumigatus [11], 0.25 µg/mL (≈ 0.354 µM); with Aspergillus flavus [12] it was 0.125 µg/mL (≈ 0.177 µM). The molecule further had a clearance in [23] of 322 mL/min/kg. This molecule also gave a bioavailability in data set [15] of 8%. Further, the results for the half-life in [24] and in [16] were 1320 min and 154 min, respectively. In [18] (buffer), this molecule had a solubility of 16 µg/mL (≈ 22.7 µM). In addition, the Cmax in data set [19] was determined as 6.28 ng/mL. The values for the AUC(0-t) in data set [21] and in data set [25] were 27.5 ng·h/mL and 343 ng·h/mL, respectively. In addition, in data set [22], the Tmax worked out at 3 h.

(Values after ChEMBL document CHEMBL1806410, “Design and synthesis of pyridine-substituted itraconazole analogues with improved antifungal activities, water solubility and bioavailability” (Bioorg Med Chem Lett, 2011).)
